# AF4-AF9 inh: inhibitors of human MLL-AF4/AF9 interaction | inhibition, % at 10 µM | 0.47% of 350,000 active | AlphaScreen, biotin-AF4 peptide binding to FLAG-AF9 | AID 651704;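 active = every replicate reaching a set inhibition limit, whatever the replicate mean, cut at about 25% in these data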;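 also: 0% = plate neutral control median and 100% = total signal loss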
# FGF22 binding: binders of recombinant human FGF22 by thermal shift. SYPRO orange fluorescence; percent of sucrose octasulfate shift, DMSO zero. activity (Tm shift, normalised), % at 9.99 µM. 1.5% of 340,000 active. AID 651658;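 active = mean Tm shift, scaled 0 neutral to 100 positive control, at about 1.3% or above, every replicate too, limit read from the data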
# Target sequence (Q9HCT0 whole entry, looked up): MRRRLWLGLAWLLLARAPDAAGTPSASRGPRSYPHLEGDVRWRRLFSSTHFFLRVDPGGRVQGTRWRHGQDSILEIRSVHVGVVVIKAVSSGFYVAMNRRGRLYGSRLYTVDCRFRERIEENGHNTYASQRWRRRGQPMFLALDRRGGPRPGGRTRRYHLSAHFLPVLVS
# FN deposit inh: fibronectin deposition inhibition | inhibition, % at 12.6 µM | AID 743247 | AH1F fibroblasts, Alexa488-fibronectin deposition fluorescence, overnight | 0.086% of 350,000 active;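 active = mean inhibition across replicates of 30% or more, regardless of how many single replicates reach that level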;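 also: positive control wells lacked labelled fibronectin entirely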
#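 test system = AH1F fibroblasts assembling fluorescent fibronectin matrix | quantity = 10000 AH1F cells per well | buffer or medium = DMEM plus 2% serum, read in PBS | doses = single dose, pinned | incubation = 1 h cell attachment, overnight exposure to compound and label | detection = fluorescence at 485 nm excitation, 525 nm emission | read-out basis = inhibition from reduced deposited-fibronectin fluorescence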
# ARNT TACC3 PPI: ARNT/TACC3 interaction disruption. Q9Y6A5. AlphaScreen His-ARNT PAS-B/GST-TACC3 binding, luminescence; TACC3 fragment carries E629A point mutation. inhibition, % at 9.99 µM. 0.66% of 390,000 active;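 active = mean inhibition of replicates at least 50% and at least half of replicates each reaching 50%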;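 also: 0% = complete ARNT plus TACC3 wells and 100% = ARNT alone without TACC3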
# PDI inh: blocks human protein disulfide isomerase activity | 0.052% of 350,000 active | inhibition, % at 10 µM | P07237 | PDI insulin aggregation turbidity, A650, 90 min;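 active = mean inhibition across replicates of 30% or more, whatever share of single replicates reach that level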
# ERp5 inh: inhibitors of human ERp5. Q15084. inhibition, % at 9.99 µM. 0.05% of 350,000 active. ERp5 insulin aggregation, absorbance 650 nm, 90 min;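 active = mean replicate inhibition above about 25%, with every replicate also reaching it, limit read from the data, passing the limit was not always enough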
# Target sequence (Q15084 whole entry, looked up): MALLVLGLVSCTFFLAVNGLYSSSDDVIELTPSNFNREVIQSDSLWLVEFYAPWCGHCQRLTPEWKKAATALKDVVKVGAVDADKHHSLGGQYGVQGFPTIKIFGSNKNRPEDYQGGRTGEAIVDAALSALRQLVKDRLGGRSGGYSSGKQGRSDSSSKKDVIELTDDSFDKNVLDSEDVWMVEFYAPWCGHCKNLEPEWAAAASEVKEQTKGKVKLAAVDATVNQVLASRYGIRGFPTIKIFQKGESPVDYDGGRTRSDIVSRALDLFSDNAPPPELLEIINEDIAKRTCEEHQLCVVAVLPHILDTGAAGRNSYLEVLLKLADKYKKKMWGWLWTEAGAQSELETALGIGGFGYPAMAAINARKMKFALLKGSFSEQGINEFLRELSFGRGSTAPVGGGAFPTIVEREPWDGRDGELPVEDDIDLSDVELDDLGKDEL
# AlphaScreen ctr: interferes with AlphaScreen signal, flagging false ARNT-TACC3 hits | 50% of 1,200 active | AC50, µM (top dose mostly 68 µM), for the others: top-dose activity change, negative = signal decrease | AID 651705 | His-ARNT PASB-GST AlphaScreen artifact counter-screen, luminescence | shares compounds with ARNT TACC3 PPI;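 active = every separate test run was called active for a drop in luminescence, with AC50 within twice the top valid dose, actives reach about 71 µM in these data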
# * = called active by the depositor; u = inconclusive; x = no result shown; + = active, no number; [ ] = remark or other dose. Hits are enriched below; roughly 2.1% of the tested compounds scored in any of these assays.
SMILES,AF4-AF9 inh,FGF22 binding,FN deposit inh,ARNT TACC3 PPI,PDI inh,ERp5 inh,AlphaScreen ctr
C[C@H](CO)N1C[C@H](C)[C@@H](CN(C)S(=O)(=O)c2ccccc2)Oc2cc(Br)ccc2S1(=O)=O,4,0,-4,6,x,0,x
O=C(COC(=O)CCc1ccccc1)NC1CCS(=O)(=O)C1 (stereo not given),1,0,5,-2,2,-4,x
COc1ccccc1-n1cnc2cc(NCc3ccccn3)ccc21,x,x,-2,5,-6,x,x
O=C(N[C@@H]1CC[C@@H](CCn2cc(-c3ccccn3)nn2)O[C@H]1CO)c1ccc(F)cc1,-2,0,x,75*,x,-3,47µM*
Cc1c(C)c2c(OCC(=O)N3CCC(C(=O)NCC(C)C)CC3)cc3c(c2oc1=O)CCC(C)(C)O3,x,x,x,x,11,x,x
c1cncc(-c2nc(NCCCn3ccnc3)c3ccccc3n2)c1,2,0,x,63*,-7,3,66µM*
COC(=O)C(CC#Cc1ccc2c(c1)[C@]1(C(=O)N2)[C@H](c2ccc(OCCO)cc2)N2[C@H](c3ccccc3)[C@H](c3ccccc3)OC(=O)[C@H]2[C@@H]1C(=O)N1CCCCCCC1)C(=O)OC,-2,0,x,63*,x,-1,-34%[38 µM]
Cc1ccc(S(=O)(=O)Nc2ccc(Br)cc2C(NCC(=O)O)c2ccccc2)cc1 (stereo not given),x,x,x,3,4,x,x
COc1ccccc1-c1cnc2c(c1)C(=O)N([C@@H](C)CO)C[C@@H](C)[C@@H](CN(C)CC1CCOCC1)O2,0,0,x,24,x,0,x
CN1CCC(n2[nH]c(-c3ccccc3)c(Cc3ccccc3)c2=O)CC1,2,1,1,+,6,-1,-7%
CC1CCc2c(sc(NC(=O)Cn3cnc([N+](=O)[O-])n3)c2C(N)=O)C1 (stereo not given),-1,0,1,-7,6,0,x
CCOc1ccc2c(c1)C(N(CCN1CCOCC1)C(=O)Nc1ccccc1)CC(C)(C)O2 (stereo not given),4,0,7,58*,2,-8,-8%
Cc1ccc(-c2cnc3c(c2)C(=O)N([C@@H](C)CO)C[C@H](C)[C@@H](CN(C)C(=O)Cc2cccnc2)O3)cc1,-1,0,-3,-33,x,-5,x
COC(=O)C[C@H]1C[C@@H]2c3cc(NC(=O)Nc4ccc(C(F)(F)F)cc4)ccc3O[C@@H]2[C@@H](CO)O1,12,x,4,9,x,-1,x
CN(C)CCNc1ccc2ncn3c4ccc(O)cc4c(=O)c1c23,34*,-1,6,58*,4,5,-30%
C[C@H](CO)N1C[C@H](C)[C@@H](CN(C)Cc2ccncc2)OCCCC[C@H](C)Oc2ccc(N(C)C)cc2C1=O,5,0,x,7,x,7,x
COc1ccccc1NC(=O)c1ccc(NC(=O)COC(=O)C(C)C)cc1,x,x,5,-11,2,x,x
O=C(Nc1ccccc1F)N[C@H]1CC[C@@H](CCNS(=O)(=O)c2ccc(Cl)cc2)O[C@H]1CO,2,0,x,7,x,-8,x
COc1ccc(NC(=O)Nc2cccc3c2O[C@@H](CN(C)C(=O)Nc2ccc4c(c2)OCO4)[C@@H](C)CN([C@H](C)CO)C3=O)cc1,3,0,x,5,x,-6,x
O=S(=O)(N[C@@H]1CCCN(Cc2ccc(OCCO)cc2)C1)c1cccc2cccnc12,8,0,x,80*,x,-3,24µM*
O=C(COC(=O)c1ccc([N+](=O)[O-])s1)NCc1ccccc1,x,x,x,26*,-11,x,-3%
O=C(NCc1ccccn1)C(=O)Nc1ccccc1,-10,0,3,0,2,2,x
CO[C@H]1CN(C)C(=O)c2cc(NS(=O)(=O)CC(F)(F)F)ccc2OC[C@H](C)N(Cc2cccnc2)C[C@@H]1C,2,0,x,+,x,0,-5%[42 µM]
CC1(C)CCC(C)(C)NC(=S)N1,-2,0,-6,3,1,2,x
Oc1c(I)cc(I)c2cccnc12,-3,0,4,55*,4,3,50µM*
SMILES,AF4-AF9 inh,FGF22 binding,FN deposit inh,ARNT TACC3 PPI,PDI inh,ERp5 inh,AlphaScreen ctr
C[C@H]1CN([C@@H](C)CO)C(=O)c2cc(NC(=O)Nc3ccc4c(c3)OCO4)ccc2O[C@H]1CN(C)Cc1ccc2c(c1)OCO2,6,0,x,1,x,-2,x
O=S(=O)(N[C@@H]1CC[C@@H](CCn2cc(-c3ccccn3)nn2)O[C@H]1CO)c1cccc(Cl)c1,1,-1,-2,66*,x,2,41µM*
COc1ccc(S(=O)(=O)N2CCOC2CNC(=O)C(=O)NCCCn2ccnc2)cc1OC (stereo not given),-3,0,3,59*,x,7,-23%
C[C@@H]1CN([C@@H](C)CO)C(=O)CCCn2nncc2CO[C@@H]1CN(C)C,x,x,3,x,x,x,x
CC(C)COCc1ccc(O)c2ncccc12,-2,41,3,67*,3,1,18µM*
NC(=O)CSc1nnc(-c2ccc(O)cc2)n1Cc1ccco1,x,x,4,38*,0,x,28µM*
C[C@H](CO)N1C[C@H](C)[C@@H](CN(C)C(=O)c2ccccc2)OCCCC[C@H](C)Oc2ccc(NS(=O)(=O)c3ccccc3)cc2C1=O,-2,0,-7,-9,x,9,x
COc1ccc(NC(=O)CSc2ccc3nnc(-c4ccccn4)n3n2)cc1,-3,0,3,66*,-1,2,-17%
O=C(C[C@H]1C=C[C@@H](NC(=O)Nc2ccccc2)[C@@H](CO)O1)NCc1ccccn1,0,0,x,35*,x,u,-8%[42 µM]
COC(=O)c1c(N)n(-c2ccc(NC(C)=O)cc2)c2nc3ccccc3nc12,x,x,x,14*,7,x,-18%
O=C(N[C@H]1CC[C@@H](CCn2cc(-c3ccccn3)nn2)O[C@@H]1CO)c1cccnc1,0,0,x,83*,x,2,52µM*
Cc1ccccc1S(=O)(=O)NCC[C@H]1CC[C@@H](NC(=O)C2CCC2)[C@H](CO)O1,-1,0,x,-61,x,-5,x
O=C(CCCCN1CCCCC1)c1ccccc1,1,0,-5,-3,-1,0,x
COc1ccccc1C=NN1C(=O)CSC1=S,-1,0,x,6,0,8,x
CCOc1ccc(N(CC(=O)Nc2ccc(OC)cc2OC)S(=O)(=O)c2c(C)[nH]c(=O)[nH]c2=O)cc1,7,0,1,58*,6,5,10µM*
